Laboratory results taken from PMC2926617 (Nucleic Acids Research, 2010).
Where two headings read alike, the source gives them in different places. One block for each molecule: values may come before it.

B5: CarS antirepressor (natural protein, Myxococcus xanthus, UniProt Q06911 1-111, looked up)
chain: MIQDPSLIICHDVDGAPVRIGAKVKVVPHSEDGTISQRFLGQTGIVVGLVFDDPATQYPDDPLIQVLVEGLGEDLFFPEELELAPEWARNRIAQHRQAVRTGGRSSLERLP
B7: CarANt, N-terminal DNA-binding domain of CarA (domain or fragment, Myxococcus xanthus)
chain: MTLRIRTIARMTGIREATLRAWERRYGFPRPLRSEGNNYRVYSREEVEAVRRVARLIQEEGLSVSEAIAQVKTEPPRE

What was measured:
[1] = target: T1, CarS (Myxococcus xanthus, UniProt Q06911); test: ITC titration with CarS; assay type: binding
T1 sequence (Q06911 1-111): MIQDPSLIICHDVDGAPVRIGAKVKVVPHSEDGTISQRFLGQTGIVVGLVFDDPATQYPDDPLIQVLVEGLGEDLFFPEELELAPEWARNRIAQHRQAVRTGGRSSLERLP

[2] = target: T1, CarS; test: Analytical gel filtration, complex formation with CarS; assay type: binding; settings: Superdex200, pH 7.5, mixture with CarS
Procedure, shortened: (§1)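 Superdex200 analytical size-exclusion HPLC in 50 mM phosphate pH 7.5, 2 mM β-mercaptoethanol and the required NaCl. Samples were 10–50 µM pure protein, or CarNt or CarHNt mixed with CarS or variant at equivalent concentrations. Flow was 0.4 ml/min with detection at 280, 235 and 220 nm. Peak fractions were identified by SDS–PAGE. Mr was taken from elution volume via log Mr = 7.64 – 0.209 Ve.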

[3] = target: T1, CarS; settings: cited from earlier work
[4] = system: CarA or CarH N-terminal domain; settings: cited from earlier work
[5] = target: P01, CarA α2 peptide (α2 segment plus the subsequent eight C-terminal residues) (Myxococcus xanthus); test: ITC
[6] = target: P01, CarA α2 peptide (α2 segment plus the subsequent eight C-terminal residues) (Myxococcus xanthus); test: ITC; remark: listed apart in the source
[7] = target: P02, CarA α2 peptide (α2 only) (Myxococcus xanthus); test: ITC
[8] = target: P01, CarA α2 peptide (α2 segment plus the subsequent eight C-terminal residues) (Myxococcus xanthus); test: ITC; remark: listed apart in the source
[9] = target: P01, CarA α2 peptide (α2 segment plus the subsequent eight C-terminal residues) (Myxococcus xanthus); test: ITC; remark: listed apart in the source
[10] = target: CHP01, CarHNt peptide equivalent to P01 (Myxococcus xanthus); test: ITC
[11] = target: B7; test: ITC
[12] = Analytical gel filtration of pure proteins; assay type: physicochemical; settings: Superdex200, 50 mM phosphate pH 7.5, 2 mM β-mercaptoethanol
Procedure, shortened: as §1

[13] = system: CarANt; test: Analytical gel filtration, complex formation with CarANt; assay type: binding, Myxococcus xanthus
Procedure, shortened: as §1

[14] = system: CarA; test: Yeast two-hybrid interaction with CarA; assay type: cell-based, Myxococcus xanthus; settings: 30°C
Procedure, shortened: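 Yeast EGY48 carrying lacZ reporter pSH18-34 was cotransformed (lithium acetate) with LexA–CarA and B42–CarS or variant fusions. Equal-density cultures were spotted on galactose or glucose (basal fusion expression) plates with leucine, grown 1 day at 30°C, then overlaid with X-Gal agarose for 2–3 h (Gal) or ≥7 h (Glu). Interaction was scored by blue colour; single-hybrid cells served as controls.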

[15] = target: B5; test: ITC

Molecule: Ac-GVRVELIRAWERRYGVLTPRRTP-NH2 [CHP01]
Kd [1]: 690 ± 140 nM
ITC heat change / binding ([1]; ITC with CarS, pH 7.5): bind tightly to CarS, but with a KD somewhat higher than for P01
N (binding stoichiometry) ([1]; ITC, CarS, 25 °C, pH 7.5, 100 mM NaCl, 50 mM phosphate, 2 mM β-mercaptoethanol, 0.05% sodium azide, 20 µM CarANt or peptide titrated with 0.22 mM CarS, average of at least two independent titrations): 0.91 ± 0.01
ΔH ([1]; ITC, CarS, 25 °C, pH 7.5, 100 mM NaCl, 50 mM phosphate, average of at least two independent titrations): −7.15 ± 0.17 kcalmol^−1

Apparent Mr of complex with CarS [2]: ≈ 35 kDa
Complex formation with CarS [2]: forms a 1:1 complex
B1: CarHNt: CarH N-terminal DNA-binding domain (protein)
chain: MAERTYRINIAAELAGVRVELIRAWERRYGVLTPRRTPAGYRAYTDRDVAVLKQLKRLTDEGVAISEAAKLLPQLMEGLE
modifications: left off: H6, end not stated, cleaved

B2: CarA R15 to A: CarA with R15 mutated to A (ref 10) (protein, UniProt Q50899 1-288, looked up, variant R15A)
HTH-type transcriptional …: MTLRIRTIARMTGIAEATLRAWERRYGFPRPLRSEGNNYRVYSREEVEAVRRVARLIQEEGLSVSEAIAQVKTEPPREQPEAERLRERFWSSVGALEGDEVTRVLDDAQTVMDVEAYCDGFLLPLLREMGVRLDVAREHLASALIRQRLRQVYDALSPAPAGPRALLACPSGDHHEGGLLVLGIHLKRKGWRVTMLGADTPAAALQGACVQVRPDVVALSFVRARAPEEFASVLEDALRACAPFPVVVGGLGAREHLKAIFSLGAQYAESSEELVAIWNQVRNAQNRP
Interaction of CarA variant with CarS [3]: CarS-binding was not impaired

B3: R20′ to A: CarA with R20 mutated to A (ref 10) (protein, UniProt Q50899 1-288, looked up, variant R20A)
HTH-type transcriptional …: MTLRIRTIARMTGIREATLAAWERRYGFPRPLRSEGNNYRVYSREEVEAVRRVARLIQEEGLSVSEAIAQVKTEPPREQPEAERLRERFWSSVGALEGDEVTRVLDDAQTVMDVEAYCDGFLLPLLREMGVRLDVAREHLASALIRQRLRQVYDALSPAPAGPRALLACPSGDHHEGGLLVLGIHLKRKGWRVTMLGADTPAAALQGACVQVRPDVVALSFVRARAPEEFASVLEDALRACAPFPVVVGGLGAREHLKAIFSLGAQYAESSEELVAIWNQVRNAQNRP
Interaction of CarA variant with CarS [3]: no apparent impairment in interactions with CarS

Kd [5]: 200 nM
dH [5]: -10.9 kcalmol^−1
stoichiometry N [5]: 0.89
Kd [6]: 175 nM
dH [6]: -5.7 kcalmol^−1
stoichiometry N [6]: 0.93
Kd [7]: 490 nM
dH [7]: -7.6 kcalmol^−1
stoichiometry N [7]: 0.97
Kd [8]: 150 nM
dH [8]: -8.46 kcalmol^−1
stoichiometry N [8]: 0.92
Kd [9]: 270 nM
dH [9]: -14.4 kcalmol^−1
stoichiometry N [9]: 0.89
B4: CarS1, functional truncated form of CarS (lacking the last 25 residues) (domain or fragment)
chain: MIQDPSLIICHDVDGAPVRIGAKVKVVPHSEDGTISQRFLGQTGIVVGLVFDDPATQYPDDPLIQVLVEGLGEDLFFPEELELAPE
Complex formation stoichiometry [4]: forms a 1:1 complex

Molecule: B5
Kd [7]: 300 nM
dH [7]: -12 kcalmol^−1
stoichiometry N [7]: 1.07
Kd [10]: 690 nM
dH [10]: -7.15 kcalmol^−1
stoichiometry N [10]: 0.91
Kd [8]: 150 nM
dH [8]: -11.7 kcalmol^−1
stoichiometry N [8]: 0.93
dH [11]: -9.24 ± 0.02 kcalmol^−1
stoichiometry N [11]: 0.94 ± 0.01

B6: CarS: antirepressor of Myxococcus xanthus (protein)
chain: MIQDPSLIICHDVDGAPVRIGAKVKVVPHSEDGTISQRFLGQTGIVVGLVFDDPATQYPDDPLIQVLVEGLGEDLFFPEELELAPEWARNRIAQHRQAVRTGGRSSLERLP
modifications: left off: H6, end not stated, cleaved
Apparent Mr of pure protein [12]: 15.1 ± 0.8 kDa
Apparent Mr of complex/peak in mixture with CarANt ([13]; Superdex200, 50 mM phosphate pH 7.5, 2 mM β-mercaptoethanol, mixture with CarANt): 30 ± 2 kDa
Complex formation with CarANt ([13]; Superdex200, pH 7.5, mixture with CarANt): formed a stable 1:1 complex
Two-hybrid blue color, galactose plates ([14]; galactose plates, X-gal overlay): turned blue within two hours
Two-hybrid blue color, glucose plates ([14]; glucose plates (basal B42-fusion expression), X-gal 7–24 h): blue color

Molecule: B7
Kd [15]: 12 ± 3 nM
